Compounds with a hit are over-represented: about 1.8% of the library has one in this group of screens.
CHRM4 PAM = human M4 muscarinic receptor positive allosteric modulators, primary screen, CHO-K1 cells, Fluo-8 calcium fluorescence | Muscarinic acetylcholine receptor M4 (Homo sapiens), P08173 | CHO-K1 hM4/Gqi5, ACh EC20; 0% = ACh EC20, 100% = maximal ACh | activation, % at 3 µM | 360,000 tested, 0.4% active | AID 624126, 2012;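 active = activation above its plate's cutoff, the mean activation of sample wells plus 3 SD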
CHRM5 agonist = human M5 muscarinic receptor agonists, primary screen, CHO-K1 cells, Fluo-8 calcium fluorescence. Muscarinic acetylcholine receptor M5 (Homo sapiens), P08912. CHO-K1 hM5 cells; 0% DMSO wells, 100% maximal acetylcholine response. activation, % at 3 µM. 360,000 tested, 0.19% active. AID 624037, 2012;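 active = activation above the run's mean over test compounds plus 3 SD, cut at about 23% in these data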;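 also: signal is peak over basal fluorescence ratio across the kinetic read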
Target sequence (P08912 whole entry, looked up): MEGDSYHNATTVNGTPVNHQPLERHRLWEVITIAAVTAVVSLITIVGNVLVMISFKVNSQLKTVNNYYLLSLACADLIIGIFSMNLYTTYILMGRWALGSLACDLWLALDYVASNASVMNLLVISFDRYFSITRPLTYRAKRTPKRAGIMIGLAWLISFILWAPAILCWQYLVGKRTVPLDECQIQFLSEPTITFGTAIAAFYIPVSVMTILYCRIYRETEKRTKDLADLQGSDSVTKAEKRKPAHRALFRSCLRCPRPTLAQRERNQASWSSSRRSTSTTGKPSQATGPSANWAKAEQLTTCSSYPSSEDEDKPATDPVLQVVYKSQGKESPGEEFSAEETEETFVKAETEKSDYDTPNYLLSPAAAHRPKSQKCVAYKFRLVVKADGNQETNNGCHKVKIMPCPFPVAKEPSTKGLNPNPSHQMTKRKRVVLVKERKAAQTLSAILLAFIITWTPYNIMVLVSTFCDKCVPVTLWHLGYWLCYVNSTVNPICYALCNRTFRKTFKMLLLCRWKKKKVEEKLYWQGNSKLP
CHRM4 antagonist = human M4 muscarinic receptor antagonists, primary screen, CHO cells, Fluo-8 calcium fluorescence | Muscarinic acetylcholine receptor M4 (Homo sapiens), P08173 | CHO-hM4 cells, ACh EC80 | inhibition, % at 3 µM | 360,000 tested, 0.73% active;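 active = inhibition above its plate's cutoff, the mean inhibition of sample wells plus 3 SD, cut at about 27% in these data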;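 also: 0% = acetylcholine EC80 with DMSO and 100% = DMSO without agonist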
M4 ag = human M4 muscarinic receptor agonists, primary screen, CHO-K1 cells, Fluo-8 calcium fluorescence. Muscarinic acetylcholine receptor M4 (Homo sapiens), P08173. activation, % at 3 µM. CHO-K1 hM4/Gqi5; vehicle 0%, full acetylcholine response 100%. AID 624127, 2012. 360,000 tested, 0.14% active;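 active = activation above the run mean over all test wells plus 3 SD, cut at about 32% in these data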;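 also: peak over basal fluorescence ratio per well then scaled between controls; 0% = DMSO wells and 100% = acetylcholine at EC100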
CHRM5 antagonist = human M5 muscarinic receptor antagonists, primary screen, CHO cells, Fluo-8 calcium fluorescence | Muscarinic acetylcholine receptor M5 (Homo sapiens), P08912 | CHO-hM5 cells, ACh EC80 | inhibition, % at 3 µM | 360,000 tested, 0.59% active;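 active = inhibition above a per-plate cutoff, the mean of that plate's test compounds plus 3 SD, cut at about 27% in these data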;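 also: 0% = acetylcholine EC80 with DMSO and 100% = DMSO without agonist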
M5 PAM = human M5 muscarinic receptor positive allosteric modulators, primary screen, CHO-K1 cells, Fluo-8 calcium fluorescence | Muscarinic acetylcholine receptor M5 (Homo sapiens), P08912 | CHO-K1 hM5, ACh EC20 PAM; 0% = ACh EC20, 100% = ACh EC100 | activation, % at 3 µM | 360,000 tested, 0.3% active | AID 624038, 2012;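 active = activation above the run cutoff, the mean activation of all test compounds plus 3 SD, cut at about 18% in these data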
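System – CHO-K1 hM5 cells · Compound – 3 µM, single dose · Incubation – compound preincubation 140 s before EC20 acetylcholine addition · Technique – Fluo-8 calcium fluorescence · Measure – Max/basal fluorescence ratio as % of EC20–EC100 ACh window · Benchmarks – low control EC20 acetylcholine (0%), high control EC100 acetylcholine (100%) · Replication – singlicate, one well per test compound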
Starred values were filed as active, the others as inactive; ! = a repeat was not active.

SMILES	CHRM4 PAM	CHRM5 agonist	CHRM4 antagonist	M4 ag	CHRM5 antagonist	M5 PAM
CCc1ccc(N2CC(O)(c3cccs3)[N+]3=C2SCCC3)cc1 (centres undefined)	-27	-13	24	17	33*	-33
CC(C)(C)C(=O)N1CCN(C(c2ccccc2)c2ccccc2)CC1	-7	-11	10	-2	7	-3
COc1ccc(Cc2nnc(SCC(=O)N(C)CC(=O)Nc3ccc(C)cc3)o2)cc1	0	3	-20	11	9	-12
Cc1ccc2c(COC(=O)CNC(=O)c3ccco3)cc(=O)oc2c1C	10	5	-6	2	-3	-1
Cc1ccc(C(=O)/C=C/Nc2cccc(O)c2)cc1	18	-1	-2	-1	18	35*
CCN(CC)CCCNc1nc2cc(OC)c(OC)cc2c2nc(-c3cccnc3)nn12	-4	-4	10	0	-3	-6
O=C(C1CCN(S(=O)(=O)N2CCC3(CC2)OCCO3)CC1)N1CCc2ccccc2C1	3	5	-1	6	-4	-2
CC(O)(c1cccnc1)c1nc(-c2cccc(C#N)c2)cs1 (centres undefined)	19*	3	-17	5	-8	-6
CCCCNC(=O)C[C@@H]1C[C@@]2(C(=O)OC)CCCCC=C2N(Cc2cccc3ccccc23)C1=O	-5	3	4	18	4	-11
CCC(NC(=O)CCCc1ccccc1)c1ccccc1 (centres undefined)	-1	-5	6	0	6	-4
CCN(CC)c1ccc(/C=C(/C#N)c2nc3ccccc3[nH]2)c(OC(C)C)c1	-19	11	13	57*	12	-4
COc1cc(C(=O)Nc2cccc(C(C)=O)c2)cc(OC)c1OC	-2	3	-1	5	5	0
Cn1nc(-c2ccc(N3CCN(CCO)CC3)c([N+](=O)[O-])c2)c2ccccc2c1=O	3	-2	1	2	-12	1
CCOC(=O)CSc1ccc(C(=O)NCCCN2CCOCC2)cc1[N+](=O)[O-]	-17	-8	27*	0	10	3
COc1cc(C(=O)OCc2cccc(OC)c2OC)ccc1OCC(=O)N1CCOCC1	22*	2	-3	3	7	0
N#CCc1ccc(OC(=O)c2ccncc2)cc1	-5	6	-12	1	10	-3
Cc1noc(C)c1C(=O)Nc1nnc(-c2ccccc2)s1	4	1	-2	3	0	-2
COc1ccc(-n2nc(C(=O)NCC(=O)N3CCN(Cc4ccccc4)CC3)c3ccccc3c2=O)cc1OC	-14	-1	17	18	29*	-12
O=C(NCCN1CCOCC1)c1ccc(NS(=O)(=O)c2cccc([N+](=O)[O-])c2)cc1	9	1	1	1	2	2
C[N+]1(CC(=O)OCCCc2ccccc2)CCCCC1	-5	-15	-9	1	8	-13
Cc1c(NC(=O)c2cc(-n3cnnc3)ccc2Cl)cccc1-c1nc2ccccc2s1	-6	0	4	14	4	-11
CCN1CCN(CC(=O)Nc2ccc(C(C)=O)cc2)CC1	5	-3	-6	0	-1	1
CCOC(=O)c1[nH]c2ccc(OC)cc2c1C	20	1	1	3	32*	-3
CN(C(=O)c1ccc(NC(=O)Cc2cccc(NC(=O)C3CCCN(C(=O)C4CCCC4)C3)c2)cc1)C1CCCC1 (centres undefined)	1	0	1	-1	5	7
O=C(NCCN1CCOCC1)c1ccc2c(c1)N(Cc1ccccc1)C(=O)CS2	-29	-12	37*	0	4	-2
SMILES	CHRM4 PAM	CHRM5 agonist	CHRM4 antagonist	M4 ag	CHRM5 antagonist	M5 PAM
CN(C)CCCN(C(=O)c1cc(Cl)sc1Cl)c1nc2cc3c(cc2s1)OCO3	-16	-9	62*	5	42*	-18
CCCCn1c(N)c(N(CCOC)C(=O)CSCc2cccc(C)c2)c(=O)[nH]c1=O	9	2	1	1	13	-1
CC1(C(=O)NCc2ccc(C(F)(F)F)cc2)CCN1C1Cc2ccccc2C1 (centres undefined)	2	0	-13	2	-2	0
O=C(Nc1ccnn1C1CCN(C(=O)c2ccc(C(F)(F)F)cc2)CC1)C1CC1	4	-7	-12	2	5	-5
CCCOc1nnnn1-c1ccccc1	19*	-1	-4	0	0	6
O=[N+]([O-])c1c(Nc2ccc(O)cc2)cc(Cl)c2nonc12	-8	-8	78*	-2	43*	-10
C[C@H](CO)N1C[C@H](C)[C@@H](CN(C)S(=O)(=O)c2cccs2)Oc2ccc(NC(=O)CCC(F)(F)F)cc2C1=O	-6	-7	29*	-1	3	-1
CCC(C(=O)NCc1ccccc1)n1c(CSCCOc2ccccc2)nc2ccccc21 (centres undefined)	-9	-3	7	9	13	-12
CC1(c2ccc(OC(F)F)cc2)NC(=O)N(CC(=O)Nc2cccnc2Cl)C1=O (centres undefined)	-6	43*	8	28	8	-12
CCOc1ccc(C(=O)NCC(C)CN(C)C)cc1OCC (centres undefined)	8	-2	-3	0	18	22*
CCC1Sc2ccc(S(=O)(=O)Nc3ccc(OC)c(OC)c3)cc2NC1=O (centres undefined)	-5	3	6	16	31*	-15
Clc1ccc(-n2ncc3c(NCC4CCCO4)ncnc32)cc1 (centres undefined)	-16	4	37*	2	-5	-2
CC(C)CCNC(=O)CN1N=C(c2ccc(Cl)cc2)CCC1=O	6	-4	-10	1	8	2
CC(Oc1ccc(Br)cc1)C(=O)Nc1ccc(S(=O)(=O)N(C)C2CCN(C)CC2)cc1 (centres undefined)	-11	62*	31*	96*	26	-14
CC(OC(=O)C1CCN(S(=O)(=O)c2ccc(C(C)(C)C)cc2)CC1)C(=O)N(C)C1CCCCC1 (centres undefined)	7	3	-10	5	-2	3
CCCCCCCCCC[N+](C)(C)CC/C=C1/c2ccccc2Sc2ccc(Cl)cc21	-20	-8	41*	-1	60*	-19

Screens from PubChem.
